Calls of active or inactive are those of the source. No cut-off for these calls is given here. Square brackets hold non-standard residues; d marks the D form. Peptide text beside a SMILES is read from it. * marks the point of attachment. Phe(4-NO2) = N[C@@H](Cc1ccc([N+](=O)[O-])cc1)C(=O)O; 4Abz = Nc1ccc(C(=O)O)cc1; Propionyl = CCC(=O)*; Bz = O=C(c1ccccc1)*; ClAc = O=C(CCl)*
Legend:
[1] = Cytotoxicity against human HepG2(2.2.15) cells after 24 hours following 9 days of treatment by neutral red dye uptake assay; format: cell-based; settings: read-out: TC50
Outline: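 2.2.15 cells grown to confluence were treated with compound as in the antiviral assay, with untreated controls on each plate. Toxicity was measured by neutral red uptake (absorbance 510 nm, relative to untreated cells) 24 h after 9 days of treatment, giving TC50.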

Hepatitis B virus [2] = assay: Antiviral activity against HBV infected in human HepG2(2.2.15) cells assessed as inhibition of viral DNA replication by measuring HBsAg and HBeAg production at TC50 after 9 days by EIA; format: functional, organism-based
[3] = Selectivity index, ratio of TC50 for human HepG2(2.2.15) cells to IC50 for HBV
Outline: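 Calculated as TC50 (neutral red uptake in 2.2.15 cells) divided by IC50 (HBsAg/HBeAg inhibition by EIA in 2.2.15 cells).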

Hepatitis B virus [4] = assay: Antiviral activity against HBV infected in human HepG2(2.2.15) cells assessed as inhibition of viral DNA replication by measuring HBsAg and HBeAg production after 9 days by EIA; format: functional, organism-based; settings: HepG2 2.2.15, 216 h
Outline: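 Confluent 2.2.15 cells in RPMI 1640 with 2% FBS received test compounds daily (medium changed daily) for 8 consecutive days in a second protocol. Cells in the 24-well protocol were seeded at 1.0 × 10⁵ cells/mL in MEM with 10% FBS for 24 h. They were then exposed to drug for 9 days, with medium changed every 3 days. Supernatant HBsAg/HBeAg was read by EIA at days 6 and 9, and the test was run twice.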

Row | SMILES | IC50 (Hepatitis B virus [4]) | CC50 at 216 h [1] | inhibition (Hepatitis B virus [2]) | Selectivity Index [3]
1 | CC(=O)Nc1ccc(C(=O)N[C@@H](Cc2ccc(O)cc2)C(=O)N[C@H](CO)Cc2ccccc2)cc1 |  | 749 µM | inactive | 
2 | CCOc1ccc(C[C@H](NC(=O)[C@H](Cc2ccccc2)NC(=O)c2ccccc2)C(=O)O)cc1 (Bz-Phe-Tyr(Et)-OH) |  | 1010 µM | inactive | 
3 | O=C(N[C@@H](Cc1ccccc1)C(=O)N[C@H](CO)Cc1ccccc1)c1ccncc1 | 28.9 µM | 214 µM |  | 7.39
4 | CC(=O)OC[C@H](Cc1ccccc1)NC(=O)[C@H](Cc1ccccc1)NC(=O)c1ccc(CN2CCOCC2)cc1 |  | 609 µM | inactive | 
5 | COC(=O)[C@H](Cc1ccccc1)NC(=O)[C@H](Cc1ccccc1)NC(=O)c1ccc(NC(=O)CCl)cc1 ({ClAc-4Abz}-Phe-Phe-OMe) |  | 223 µM | inactive | 
6 | COC(=O)[C@H](Cc1ccc([N+](=O)[O-])cc1)NC(=O)[C@H](Cc1ccccc1)NC(=O)c1ccncc1 |  | 812 µM | inactive | 
7 | COC(=O)[C@H](Cc1ccccc1)NC(=O)[C@H](Cc1ccccc1)NC(=O)c1ccc(NC(=O)CN(C)C)cc1 |  | 111 µM | inactive | 
8 | COC(=O)[C@H](Cc1ccc(O)cc1)NC(=O)[C@H](Cc1ccccc1)NC(=O)c1ccc(NC(C)=O)cc1 (Ac-[4Abz]-Phe-Tyr-OMe) | 9.06 µM | 771 µM |  | 85.09
9 | COC(=O)[C@H](Cc1ccccc1)NC(=O)[C@H](Cc1ccc(O)cc1)NC(=O)c1ccncc1 |  | 219 µM | inactive | 
10 | COC(=O)[C@H](Cc1ccccc1)NC(=O)[C@H](Cc1ccccc1)NC(=O)c1ccc(NC(=O)CN2CCCC2)cc1 |  | 106 µM | inactive | 
11 | CC(=O)OC[C@H](Cc1ccccc1)NC(=O)[C@H](Cc1ccccc1)NC(=O)c1ccc(CN(C)C)cc1 |  | 508 µM | inactive | 
12 | CCC(=O)Nc1ccc(C(=O)N[C@@H](Cc2ccccc2)C(=O)N[C@@H](Cc2ccc([N+](=O)[O-])cc2)C(=O)OC)cc1 ({Propionyl-4Abz}-Phe-[Phe(4-NO2)]-OMe) | 4.37 µM | 147 µM |  | 33.53
13 | O=C(N[C@@H](Cc1ccccc1)C(=O)N[C@H](CO)Cc1ccccc1)c1ccc(CN2CCCC2)cc1 | 14.1 µM | 128 µM |  | 9.11
14 | O=C(N[C@@H](Cc1ccccc1)C(=O)N[C@H](CO)Cc1ccccc1)c1ccc(CN2CCOCC2)cc1 | 13.9 µM | 157 µM |  | 11.25
15 | O=C(N[C@@H](Cc1ccc(O)cc1)C(=O)N[C@H](CO)Cc1ccccc1)c1ccncc1 |  | 612 µM | inactive | 
16 | COC(=O)[C@H](Cc1ccc([N+](=O)[O-])cc1)NC(=O)[C@H](Cc1ccc(O)cc1)NC(=O)c1ccncc1 |  | 238 µM | inactive | 
17 | COC(=O)[C@H](Cc1ccccc1)NC(=O)[C@H](Cc1ccccc1)NC(=O)c1ccncc1 |  | 1060 µM | inactive | 

Now from value to compound, other results behind:

Row | IC50 (Hepatitis B virus [4]) | SMILES | CC50 at 216 h [1] | inhibition (Hepatitis B virus [2]) | Selectivity Index [3]
18 | 5.39 µM | COC(=O)[C@H](Cc1ccc(O)cc1)NC(=O)[C@H](Cc1ccccc1)NC(=O)c1ccncc1 | 867 µM |  | 161.01
19 | 2.85 µM | CCC(=O)Nc1ccc(C(=O)N[C@@H](Cc2ccccc2)C(=O)N[C@@H](Cc2ccccc2)C(=O)OC)cc1 ({Propionyl-4Abz}-Phe-Phe-OMe) | 258 µM |  | 90.45
20 | 64.6 µM | CCCCOc1ccc(C[C@H](NC(=O)[C@H](Cc2ccccc2)NC(=O)c2ccccc2)C(=O)[O-])cc1.[Na+] | 979 µM |  | 15.2
21 | 105 µM | COC(=O)[C@H](Cc1ccccc1)NC(=O)[C@H](Cc1ccccc1)NC(=O)c1ccc(OCCN(C)C)cc1 | 497 µM |  | 4.74
22 | 15.8 µM | CN(C)Cc1ccc(C(=O)N[C@@H](Cc2ccccc2)C(=O)N[C@H](CO)Cc2ccccc2)cc1 | 188 µM |  | 11.84
23 | 20.5 µM | COc1ccc(C[C@H](NC(=O)[C@H](Cc2ccccc2)NC(=O)c2ccccc2)C(=O)[O-])cc1.[Na+] (Bz-Phe-Tyr(Me)-OH) | 184 µM |  | 8.99
24 | 174 µM | CCCCOc1ccc(C[C@H](NC(=O)[C@H](Cc2ccccc2)NC(=O)c2ccccc2)C(=O)OC)cc1 | 1150 µM |  | 6.6
25 | 14 µM | CCOc1ccc(C[C@H](NC(=O)[C@H](Cc2ccccc2)NC(=O)c2ccccc2)C(=O)OC)cc1 (Bz-Phe-Tyr(Et)-OMe) | 818 µM |  | 58.61
26 | 0.71 µM | CC(=O)Nc1ccc(C(=O)N[C@@H](Cc2ccccc2)C(=O)N[C@H](CCl)Cc2ccccc2)cc1 | 30.1 µM |  | 42.26
27 | 27.6 µM | CN(C)CCOc1ccc(C(=O)N[C@@H](Cc2ccccc2)C(=O)N[C@H](CO)Cc2ccccc2)cc1 | 327 µM |  | 11.86

Source: ChEMBL document CHEMBL1817553, “Synthesis and biological evaluation of Matijing-Su derivatives as potent anti-HBV agents” (Bioorg Med Chem, 2011)
